Ratio, inhibition and Activity data for 22 molecules are collected here from ChEMBL document CHEMBL1629474, “Massive screening yields novel and selective Trypanosoma cruzi triosephosphate isomerase dimer-interface-irreversible inhibitors with anti-trypanosomal activity” (Eur J Med Chem, 2010).

Active and inactive are the calls of the source. The rule behind the calls is not given here.

One may read the inhibition as the percentage by which the read-out fell short of the control. Low values mean a weak effect, high ones a strong effect.

Assay [1] is described as follows: Selectivity for Trypanosoma cruzi triosephosphate isomerase over human triosephosphate isomerase.
Assay [2] has as its target Triosephosphate isomerase, glycosomal (Trypanosoma cruzi) (UniProt P52270). The assay is described as follows: Inhibition of Trypanosoma cruzi triosephosphate isomerase at 400 uM after 2 hrs. The method in brief:
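Recombinant E. coli-expressed enzyme, dialyzed into 100 mM triethanolamine/10 mM EDTA pH 7.4, was incubated with compound (DMSO stock) in 100 mM triethanolamine, 10 mM EDTA, pH 7.4, 10% DMSO at 36 °C for 2 h. An aliquot was then assayed for activity (glyceraldehyde 3-phosphate to dihydroxyacetone phosphate, α-glycerol phosphate dehydrogenase-coupled) with 5 ng enzyme. Irreversible inhibition was scored as loss of activity; means of two experiments.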

A further assay concerns Trypanosoma cruzi. The assay can be described thus: Antiparasitic activity against Trypanosoma cruzi T2 epimastigotes assessed as growth inhibition at 25 uM after 5 days. Format: functional. The gist of the method:
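Late-log epimastigotes were grown axenically at 28 °C in BHI-tryptose with 5% fetal calf serum and seeded at 2×10^6/mL in medium containing compound (DMSO stock; final DMSO ≤1%, 1% DMSO control). Growth was read as A590 at day 0 and day 5. Inhibition = {1 − [(Ap − A0p)/(Ac − A0c)]} × 100. Means of two experiments.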

Chain of Triosephosphate isomerase, glycosomal (Trypanosoma cruzi) (P52270 whole entry): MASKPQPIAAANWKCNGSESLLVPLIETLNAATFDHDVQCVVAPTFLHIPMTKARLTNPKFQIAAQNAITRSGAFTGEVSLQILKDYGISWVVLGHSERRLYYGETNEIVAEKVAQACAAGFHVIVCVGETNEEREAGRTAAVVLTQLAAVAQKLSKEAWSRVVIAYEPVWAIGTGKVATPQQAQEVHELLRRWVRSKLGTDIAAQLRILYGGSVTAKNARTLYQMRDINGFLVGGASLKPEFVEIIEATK

Regarding `CC1(C)[N+]([O-])=c2ccc(/C=C/c3ccccc3)cc2=[N+]1[O-]`, in assay [1], the Ratio was above 4. The inhibition in assay [2] came to 0%. Further, the result with Trypanosoma cruzi was Active.

On to `CCN(CC)CCCNS(=O)(=O)NCCCN(CC)CC`, for which the Ratio in assay [1] is above 4. The molecule further showed an inhibition in assay [2] of 0%. Also, the result in the assay on Trypanosoma cruzi was Active.

For the molecule `C=CCNC(=S)N/N=C/C=C/c1ccco1`, the Ratio in assay [1] was above 4. For the same molecule, the inhibition in assay [2] stood at 15%. In addition, in the assay on Trypanosoma cruzi, the outcome was Active.

For `CSc1ccc(/C=C/C(=O)c2ccccc2)cc1`, the Ratio in assay [1] is above 4. This molecule also gave an inhibition in assay [2] of 14%. Further, in the assay on Trypanosoma cruzi, the outcome was Active.

For the molecule `Cc1c(C=O)no[n+]1[O-]`, the Ratio in assay [1] was above 4. In assay [2], this molecule displayed an inhibition of 27%. For the same molecule, the outcome in the assay with Trypanosoma cruzi was Active.

With `O=C(CCl)Oc1ccc2c(c1)[n+]([O-])c1cc(Br)ccc1[n+]2[O-]`, in assay [1], the Ratio was above 4. This molecule also showed an inhibition in assay [2] of 50%. In addition, the outcome with Trypanosoma cruzi was Active.

With `O=C(/C=C/c1ccc([N+](=O)[O-])o1)N1CCN(C/C=C/c2ccccc2)CC1`, in assay [1], the Ratio was above 4. In addition, the inhibition in assay [2] stood at 0%. The outcome in the assay with Trypanosoma cruzi was Active.

Turning to `[O-][N+]1=c2ccc(Br)cc2=[N+]([O-])C12CCCC2`, the Ratio in assay [1] is above 4. In addition, the inhibition in assay [2] came out at 23%. Besides, the outcome with Trypanosoma cruzi was Active.

`CCCN(CCC(C)C1CC=C(C)CC1)Cc1ccc2c(c1)=[N+]([O-])C(C)(C)[N+]=2[O-]` (stereo unspecified): the Ratio in assay [1] was above 4. The molecule also had an inhibition in assay [2] of 4%. Also, the outcome in the assay on Trypanosoma cruzi was Active.

Turning to `O=C(N/N=C/c1ccc([N+](=O)[O-])s1)N1CCOCC1`, the Ratio in assay [1] was above 4. In addition, in assay [2], the inhibition came out at 5%. In the assay on Trypanosoma cruzi, the result was Active.

Take `C=CCNC(=S)N/N=C/C=C/c1ccc([N+](=O)[O-])s1`: the Ratio in assay [1] was above 4. This molecule yielded an inhibition in assay [2] of 26%. The outcome in the assay on Trypanosoma cruzi was Active.

On to `COc1ccc(/C=C/c2c(C)[n+]([O-])nc[n+]2[O-])cc1`, for which the Ratio in assay [1] was above 4. In assay [2], the inhibition worked out at 27%. Further, the result in the assay on Trypanosoma cruzi was Active.

For `CCOC(=O)CN(Cc1ccc(OC)cc1)c1ccc([N+](=O)[O-])cc1[N+](=O)[O-]`, in assay [1], the Ratio was above 4. For the same molecule, in assay [2], the inhibition turned out to be 10%. The outcome with Trypanosoma cruzi was Active.

As to `O=C(NCCc1ccccc1)N/N=C/c1ccc2no[n+]([O-])c2c1`, the Ratio in assay [1] was above 4. Also, the inhibition in assay [2] worked out at 38%. For the same molecule, the outcome with Trypanosoma cruzi was Active.

As for `CCCCNC(=O)c1ccc2no[n+]([O-])c2c1`, in assay [1], the Ratio was above 4. The molecule also returned an inhibition in assay [2] of 12%. For the same molecule, the result in the assay on Trypanosoma cruzi was Active.

`Cc1ccc2c(c1)=[N+]([O-])C1(CCCC1)[N+]=2[O-]`: the Ratio in assay [1] was above 4. This molecule had an inhibition in assay [2] of 27%. The outcome in the assay with Trypanosoma cruzi was Active.

Take `COCCNC(=O)N/N=C/c1ccc2no[n+]([O-])c2c1`: in assay [1], the Ratio is above 4. The molecule also returned an inhibition in assay [2] of 3%. In addition, the outcome in the assay with Trypanosoma cruzi was Active.

With `O=S(=O)(NCc1ccccc1)NCc1ccccc1`, the Ratio in assay [1] is above 4. This molecule also came in with an inhibition in assay [2] of 76%. In the assay with Trypanosoma cruzi, the result was Active.

On to `N#Cc1ccc(C=Cc2ccc3no[n+]([O-])c3c2)cc1`, for which the Ratio in assay [1] is above 4. Besides, in assay [2], the inhibition turned out to be 0%. Also, the outcome with Trypanosoma cruzi was Active.

`[O-][N+]1=c2ccc(/C=N/O)cc2=[N+]([O-])C12CCCC2`: in assay [1], the Ratio is above 4. In assay [2], the inhibition came to 2%. The result with Trypanosoma cruzi was Active.

As for `O=Cc1ccc(OCc2ccc3no[n+]([O-])c3c2)cc1`, in assay [1], the Ratio was above 4. For the same molecule, in assay [2], the inhibition is 0%. Besides, the result in the assay on Trypanosoma cruzi was Active.

Consider `COC(=O)N/N=C/c1ccc2nonc2c1`, for which, in assay [1], the Ratio was above 4. The molecule also gave an inhibition in assay [2] of 16%. Also, the result with Trypanosoma cruzi was Active.
